# In ChEMBL document CHEMBL1121797, “Studies on chiral interactions of 1-(2,5-dimethoxy-4-methylphenyl)-2-aminopropane and the corresponding N-hydroxy metabolites with cytochrome P-450” (J Med Chem, 1981):
# Values joined by “and” are separate entries in the source; they are usually repeats but may differ in a detail not shown here. Equal entries are not always repeated.
# What was measured:
# Cytochrome P450 2C19 [1] = molecular target: T1, Cytochrome P450 2C19 (Homo sapiens, UniProt P33261); assay: (§1) Extent of complex formation with 30 uM compound; assay type: ADME, Oryctolagus cuniculus; conditions: rabbit
# [2] = Extent rates of formation of metabolic intermediate Cytochrome P-450 at compound concentration of 30 uM; assay type: ADME
# How it was run: (§2)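 Rabbit liver microsomes at 2 mg protein/mL with 0.1 mM EDTA, 37 °C, substrate 30 μM. Complex formation started with 0.4 mM NADPH and followed by dual-wavelength absorbance, 457 vs 500 nm. Initial rate is the initial slope, ΔA×10^4 per nmol P-450 per min. Extent is the plateau absorbance. Lag is the time from NADPH addition to first 457-nm chromophore. Triplicate or single runs.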
# Cytochrome P450 2C19 [3] = molecular target: T1, Cytochrome P450 2C19; assay: Percent inhibition of formation of metabolic intermediate complex between Cytochrome P450 and compound 1a (30 uM) initially, on pre-incubation with compound concentration of 0 uM; assay type: ADME, Oryctolagus cuniculus; conditions: rabbit, probe compound 1a (30 uM)
# How it was run: (§3)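 Inverse cross-inhibition in NADPH-supplemented rabbit liver microsomes at 37 °C. Preincubation with racemic hydroxylamine at 0–30 μM, monitoring 457-nm complex formation. The amine was then added at 30 μM, or racemic hydroxylamine at 30 μM. Initial rate and plateau extent were taken from ΔA457–500 nm tracings. Percent inhibition is relative to incubation in fresh microsomes.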
# Cytochrome P450 2C19 [4] = molecular target: T1, Cytochrome P450 2C19; assay: Percent inhibition of formation of metabolic intermediate complex between Cytochrome P450 and compound 1a (30 uM) on extent, on pre-incubation with compound concentration of 5 uM; assay type: ADME, Oryctolagus cuniculus; conditions: rabbit, probe compound 1a (30 uM)
# How it was run: (§4)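 Hepatic microsomes came from male Dutch rabbits, fasted 24 h. They were diluted to 2 mg protein/mL in 50 mM Tris-Cl with 150 mM KCl, 10 mM MgSO4 and 0.1 mM EDTA, with NADPH added, at 37 °C. Microsomes were preincubated with racemic hydroxylamine 2, then 30 µM 1a or 30 µM racemic 2 was added. Complex formation was followed as ΔA457–500 nm, and inhibition of rate and extent (plateau) was calculated.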
# Cytochrome P450 2C19 [5] = molecular target: T1, Cytochrome P450 2C19; assay: (§5) Initial rate of complex formation with 30 uM compound; assay type: ADME, Oryctolagus cuniculus; conditions: rabbit
# Cytochrome P450 2C19 [6] = molecular target: T1, Cytochrome P450 2C19; assay: as §5; assay type: ADME, Oryctolagus cuniculus; conditions: rabbit; remark: listed apart in the source
# Cytochrome P450 2C19 [7] = molecular target: T1, Cytochrome P450 2C19; assay: Percent inhibition of formation of metabolic intermediate complex between Cytochrome P450 and compound 1ab (30 uM) initially, following incubation at compound concentration of 20 uM; assay type: ADME, Oryctolagus cuniculus; conditions: rabbit, probe compound 1ab (30 uM)
# How it was run: (§6)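 Rabbit liver microsomes (2 mg protein/mL; Tris-Cl/KCl/MgSO4 buffer, 0.1 mM EDTA) plus NADPH, at 37 °C, were preincubated with racemic or enantiomeric amine 1. The 457-nm complex was monitored until it plateaued (6–8 min), then racemic hydroxylamine 2 was added. Initial rate and plateau extent of complex formation came from dual-wavelength ΔA457–500 nm versus time tracings.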
# Cytochrome P450 2C19 [8] = molecular target: T1, Cytochrome P450 2C19; assay: Percent inhibition of formation of metabolic intermediate complex between Cytochrome P450 and compound 1a (30 uM) initially, on pre-incubation with compound concentration of 30 uM; assay type: ADME, Oryctolagus cuniculus; conditions: rabbit, probe compound 1a (30 uM); how it was run: as §3
# Cytochrome P450 2C19 [9] = molecular target: T1, Cytochrome P450 2C19; assay: Initial rate of complex formation without compound; assay type: ADME, Oryctolagus cuniculus; conditions: rabbit; how it was run: as §3
# Cytochrome P450 2C19 [10] = molecular target: T1, Cytochrome P450 2C19; assay: Percent inhibition of formation of metabolic intermediate complex between Cytochrome P450 and compound 1a (30 uM) initially, following incubation at compound concentration of 0 uM; assay type: ADME, Oryctolagus cuniculus; conditions: rabbit, probe compound 1a (30 uM); how it was run: as §3
# Cytochrome P450 2C19 [11] = molecular target: T1, Cytochrome P450 2C19; assay: Percent inhibition of formation of metabolic intermediate complex between Cytochrome P450 and compound 1ab (30 uM) on extent, following incubation at compound concentration of 20 uM; assay type: ADME, Oryctolagus cuniculus; conditions: rabbit, probe compound 1ab (30 uM); how it was run: as §6
# Cytochrome P450 2C19 [12] = molecular target: T1, Cytochrome P450 2C19; assay: Extent of complex formation with 5 uM compound; assay type: ADME, Oryctolagus cuniculus; conditions: rabbit
# Cytochrome P450 2C19 [13] = molecular target: T1, Cytochrome P450 2C19; assay: as §1; assay type: ADME, Oryctolagus cuniculus; conditions: rabbit; remark: listed apart in the source
# Cytochrome P450 2C19 [14] = molecular target: T1, Cytochrome P450 2C19; assay: Percent inhibition of formation of metabolic intermediate complex between Cytochrome P450 and compound 1a (30 uM) on extent, on pre-incubation with compound concentration of 0 uM; assay type: ADME, Oryctolagus cuniculus; conditions: rabbit, probe compound 1a (30 uM); how it was run: as §4
# Cytochrome P450 2C19 [15] = molecular target: T1, Cytochrome P450 2C19; assay: Percent inhibition of formation of metabolic intermediate complex between Cytochrome P450 and compound 1a (30 uM) on extent, on pre-incubation with compound concentration of 15 uM; assay type: ADME, Oryctolagus cuniculus; conditions: rabbit, probe compound 1a (30 uM); how it was run: as §4
# Cytochrome P450 2C19 [16] = molecular target: T1, Cytochrome P450 2C19; assay: Extent of complex formation without compound; assay type: ADME, Oryctolagus cuniculus; conditions: rabbit; how it was run: as §3
# Cytochrome P450 2C19 [17] = molecular target: T1, Cytochrome P450 2C19; assay: Percent inhibition of formation of metabolic intermediate complex between Cytochrome P450 and compound 1a (30 uM) initially, following incubation at compound concentration of 5 uM; assay type: ADME, Oryctolagus cuniculus; conditions: rabbit, probe compound 1a (30 uM); how it was run: as §3
# Cytochrome P450 2C19 [18] = molecular target: T1, Cytochrome P450 2C19; assay: as §5; assay type: ADME, Oryctolagus cuniculus; conditions: rabbit; remark: listed apart in the source
# Cytochrome P450 2C19 [19] = molecular target: T1, Cytochrome P450 2C19; assay: as §5; assay type: ADME, Oryctolagus cuniculus; conditions: rabbit; remark: listed apart in the source
# [20] = Lag time between the addition of compound (30 uM) and the first appearance of chromophore; assay type: ADME; how it was run: as §2
# Cytochrome P450 2C19 [21] = molecular target: T1, Cytochrome P450 2C19; assay: Extent of complex formation with 20 uM compound; assay type: ADME, Oryctolagus cuniculus; conditions: rabbit
# Cytochrome P450 2C19 [22] = molecular target: T1, Cytochrome P450 2C19; assay: Percent inhibition of formation of metabolic intermediate complex between Cytochrome P450 and compound 1a (30 uM) on extent, following incubation at compound concentration of 0 uM; assay type: ADME, Oryctolagus cuniculus; conditions: rabbit, probe compound 1a (30 uM); how it was run: as §4
# Cytochrome P450 2C19 [23] = molecular target: T1, Cytochrome P450 2C19; assay: Percent inhibition of formation of metabolic intermediate complex between Cytochrome P450 and compound 1a (30 uM) initially, following incubation at compound concentration of 15 uM; assay type: ADME, Oryctolagus cuniculus; conditions: rabbit, probe compound 1a (30 uM); how it was run: as §3
# Cytochrome P450 2C19 [24] = molecular target: T1, Cytochrome P450 2C19; assay: Percent inhibition of formation of metabolic intermediate complex between Cytochrome P450 and compound 1b (30 uM) on extent, following incubation at compound concentration of 20 uM; assay type: ADME, Oryctolagus cuniculus; conditions: rabbit, probe compound 1b (30 uM); how it was run: as §6
# T1 sequence (P33261 whole entry): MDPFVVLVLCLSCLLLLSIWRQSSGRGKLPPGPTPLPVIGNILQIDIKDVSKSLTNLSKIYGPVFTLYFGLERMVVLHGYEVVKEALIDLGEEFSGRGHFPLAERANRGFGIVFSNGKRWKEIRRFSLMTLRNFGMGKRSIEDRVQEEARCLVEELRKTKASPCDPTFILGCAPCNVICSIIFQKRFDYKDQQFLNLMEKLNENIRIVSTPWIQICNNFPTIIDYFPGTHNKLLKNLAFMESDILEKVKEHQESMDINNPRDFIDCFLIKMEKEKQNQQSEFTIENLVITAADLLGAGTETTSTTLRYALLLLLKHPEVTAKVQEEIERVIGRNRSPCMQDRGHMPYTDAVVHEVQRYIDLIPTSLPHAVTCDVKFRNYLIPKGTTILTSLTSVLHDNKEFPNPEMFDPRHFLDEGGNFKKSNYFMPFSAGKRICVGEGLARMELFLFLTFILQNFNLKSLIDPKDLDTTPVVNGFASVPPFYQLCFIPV
structure (smiles),measurement,setting,value
COc1cc(C[C@@H](C)NO)c(OC)cc1C.COc1cc(C[C@H](C)NO)c(OC)cc1C,Complex_formation,Cytochrome P450 2C19 [1],51 deltaA.10^4nmol-1
same,Rate,[2],131
same,inhibition at 0 uM,Cytochrome P450 2C19 [3],0%
same,inhibition at 5 µM,Cytochrome P450 2C19 [4],43%
same,Initial_rate,Cytochrome P450 2C19 [5],177 deltaA.10^4nmol-1.min-1 and 176 deltaA.10^4nmol-1.min-1
same,Initial_rate,Cytochrome P450 2C19 [6],5 deltaA.10^4nmol-1.min-1
same,inhibition at 20 µM,Cytochrome P450 2C19 [7],30%
same,inhibition at 30 µM,Cytochrome P450 2C19 [8],100%
same,Initial_rate,Cytochrome P450 2C19 [9],46 deltaA.10^4nmol-1.min-1 and 124 deltaA.10^4nmol-1.min-1
same,inhibition at 0 uM,Cytochrome P450 2C19 [10],30%
same,inhibition at 20 µM,Cytochrome P450 2C19 [11],12%
same,Complex_formation,Cytochrome P450 2C19 [12],39 deltaA.10^4nmol-1
same,Complex_formation,Cytochrome P450 2C19 [13],27 deltaA.10^4nmol-1
same,inhibition at 0 uM,Cytochrome P450 2C19 [14],0%
same,inhibition at 15 µM,Cytochrome P450 2C19 [15],100%
same,Complex_formation,Cytochrome P450 2C19 [16],76 deltaA.10^4nmol-1 and 95 deltaA.10^4nmol-1
same,inhibition at 5 µM,Cytochrome P450 2C19 [17],39%
same,Initial_rate,Cytochrome P450 2C19 [18],5.5 deltaA.10^4nmol-1.min-1
same,Initial_rate,Cytochrome P450 2C19 [19],12.4 deltaA.10^4nmol-1.min-1
same,Lag time,[20],0 s
same,Complex_formation,Cytochrome P450 2C19 [21],108 deltaA.10^4nmol-1
same,inhibition at 0 uM,Cytochrome P450 2C19 [22],30%
same,inhibition at 15 µM,Cytochrome P450 2C19 [23],51%
same,inhibition at 20 µM,Cytochrome P450 2C19 [24],13%
